Screens as filed in PubChem BioAssay.
TMEM16A act: TMEM16A chloride channel activators or potentiators, primary screen, cell-based, HTS; Anoctamin-1 (Mus musculus), Q8BHY3; HEK293 TMEM16A/YFP-H148Q/I152L, iodide quench fluorescence; active compounds read low; B-score at 10 µM; 0.3% of 340,000 active;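 active = fluorescence-ratio B-score plate-corrected deviation score at least 3 library SD below zero, with starting fluorescence score within 5 deviations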;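 note: channel opened by trigger with iodide after compound preincubation; score built on the fluorescence ratio of max minus min over baseline; more negative score means more quench and so TMEM16A activation or potentiation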
Target sequence (Q8BHY3 whole entry, looked up): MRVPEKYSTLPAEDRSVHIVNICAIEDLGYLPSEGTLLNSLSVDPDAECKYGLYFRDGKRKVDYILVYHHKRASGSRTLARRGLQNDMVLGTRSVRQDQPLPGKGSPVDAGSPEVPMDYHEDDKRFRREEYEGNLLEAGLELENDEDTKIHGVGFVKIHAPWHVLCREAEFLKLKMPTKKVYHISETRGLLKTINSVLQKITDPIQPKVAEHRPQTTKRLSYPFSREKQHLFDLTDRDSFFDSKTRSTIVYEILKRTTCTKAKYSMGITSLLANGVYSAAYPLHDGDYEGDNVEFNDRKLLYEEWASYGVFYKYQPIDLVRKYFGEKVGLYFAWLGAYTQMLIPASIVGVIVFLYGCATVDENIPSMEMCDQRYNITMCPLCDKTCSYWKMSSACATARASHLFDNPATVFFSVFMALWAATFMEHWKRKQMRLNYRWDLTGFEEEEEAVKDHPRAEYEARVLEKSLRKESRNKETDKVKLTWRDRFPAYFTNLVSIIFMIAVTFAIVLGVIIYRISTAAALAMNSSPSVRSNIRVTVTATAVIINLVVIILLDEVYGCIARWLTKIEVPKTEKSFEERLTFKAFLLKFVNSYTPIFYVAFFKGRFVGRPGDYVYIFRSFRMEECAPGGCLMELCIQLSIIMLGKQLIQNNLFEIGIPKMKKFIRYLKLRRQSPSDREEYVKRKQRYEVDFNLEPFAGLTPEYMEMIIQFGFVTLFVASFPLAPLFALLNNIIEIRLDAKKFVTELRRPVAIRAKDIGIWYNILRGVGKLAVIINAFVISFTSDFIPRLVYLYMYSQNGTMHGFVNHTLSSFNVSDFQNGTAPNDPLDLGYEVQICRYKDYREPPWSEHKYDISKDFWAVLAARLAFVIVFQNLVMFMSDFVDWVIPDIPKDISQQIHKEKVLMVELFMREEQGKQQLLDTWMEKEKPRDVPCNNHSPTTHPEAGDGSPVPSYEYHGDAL
CHT inh: inhibitors of human choline transporter CHT. CHT-expressing cells, membrane potential dye, choline response; active compounds read low. 0.86% of 310,000 active. B-score at 10 µM. High affinity choline transporter 1 (Homo sapiens), Q9GZV3. AID 488975, 2010;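 active = B-score over 3 SD under the library average, and starting fluorescence ratio not unusually high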;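 note: choline stimulus applied at its EC90 after an EC20 pre-addition; B-score computed on integrated fluorescence ratio after choline addition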
VIM-2 inh: VIM-2 metallo-beta-lactamase inhibitors, primary screen, biochemical, epi-absorbance readout, Pseudomonas aeruginosa enzyme; purified VIM-2, nitrocefin hydrolysis, epi-absorbance fluorescence; 0.89% of 290,000 active; inhibition, % at 5.6 µM; AID 1527, 2009;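 active = inhibition above the mean of all tested compounds plus 3 SD, cutoff set per screening run, cut at about 7.5% in these data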;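 note: red hydrolysis product quenches plate fluorescence so inhibitors raise well fluorescence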
CHT PAM: CHT positive allosteric modulators, primary screen, cell-based, membrane potential dye, choline EC20; B-score at 10 µM; AID 488977, 2010; 0.49% of 310,000 active; High affinity choline transporter 1 (Homo sapiens), Q9GZV3; CHT-expressing cells; active compounds read high; LV-AA mutant CHT in HEK293 cells;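 active = initial fluorescence not abnormally high and integrated response B-score, plate-corrected, over 3 SD above library mean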
IMP-1 inh-1: IMP-1 metallo-beta-lactamase inhibitors, primary screen, biochemical, epi-absorbance readout, Pseudomonas aeruginosa enzyme; metallo-beta-lactamase IMP-1 (Pseudomonas aeruginosa); AID 1556, 2009; purified IMP-1, nitrocefin hydrolysis, epi-absorbance fluorescence; 0.45% of 290,000 active; inhibition, % at 5.6 µM;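 active = inhibition above the mean plus 3 SD of all compounds in the same screening run, cut at about 4.5% in these data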
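System – purified recombinant IMP-1 beta-lactamase · Input – IMP-1 dispensed at 0.2 nM · Timing – 15 min preincubation plus 25 min reaction at 25 °C · Signal – Epi-absorbance fluorescence, 480 nm excitation, 530 nm emission · Measure – percent IMP-1 inhibition derived from blank-referenced optical density · Controls – Enzyme-plus-DMSO low control, enzyme-free DMSO high control · Replication – singlicate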
TMEM16A inh: TMEM16A chloride channel inhibitors, primary screen, cell-based, HTS. Anoctamin-1 (Mus musculus), Q8BHY3. HEK293 TMEM16A/YFP iodide influx fluorescence, ionomycin. normalized B-score (activity score, 25-100; higher = stronger inhibition) at 10 µM. 1.2% of 310,000 active;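 active = ratio plate-corrected score three or more library SD toward inhibition, starting fluorescence score within five deviations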;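 note: score derived from kinetic fluorescence span divided by baseline fluorescence per well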
IMP-1 inh-2: IMP-1 metallo-beta-lactamase inhibitors, confirmation, selectivity assay for selective VIM-2 inhibitor project, biochemical, epi-absorbance readout, triplicate; shares compounds with VIM-2 inh; purified IMP-1, nitrocefin hydrolysis, epi-absorbance fluorescence; inhibition, % at 5.6 µM; 1,300 tested, under 10 active; call rule not given here
VIM-2 FRET inh: VIM-2 inhibitors in FRET format, confirmation, artefact control for selective VIM-2 inhibitor project, biochemical, epi-absorbance artifact exclusion. shares compounds with VIM-2 inh. purified VIM-2, CCF2 FRET substrate hydrolysis. inhibition, % at 5.6 µM. 23% of 1,300 active. AID 1857, 2009;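 active = inhibition above the mean of all tested compounds plus 3 SD, cut at about 19% in these data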
TEM-1 counter: TEM-1 serine beta-lactamase inhibitors, counter-screen for VIM-2 inhibitor project, biochemical, epi-absorbance, HTS; shares compounds with VIM-2 inh; Purified TEM-1, nitrocefin hydrolysis, epi-absorbance fluorescence; inhibition, % at 5.6 µM; 3% of 1,300 active; AID 1866, 2009;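 active = inhibition above that campaign's mean inhibition plus 3 SD, cut at about 0.46% in these data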
VIM-2 confirm 2: VIM-2 metallo-beta-lactamase inhibitors, confirmation, biochemical, epi-absorbance, hits shared with IMP-1 screen | shares compounds with VIM-2 inh | purified VIM-2, nitrocefin hydrolysis | inhibition, % at 5.6 µM | 96% of 1,300 active;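 active = inhibition of the VIM-2 beta-lactamase enzyme above about 11% from the earlier first-round screen, limit read from the data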
CHT block conf: CHT inhibitors, confirmation, cell-based, membrane potential dye, duplicate. shares compounds with CHT inh. CHT-expressing cells, choline membrane potential dye; LV-to-AA substituted CHT, HEK293 cells. CHT activity remaining % of control (active compounds read low), % at 10 µM. 70% of 2,400 active. AID 493221, 2011;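 active = choline transporter activity left, mean of duplicates at 10 µM, below buffer-only control mean minus 3 SD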;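 note: depolarization triggered by choline at its EC90 following an EC20 pre-addition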
HEK293 CHT ctr: membrane potential effects in parental HEK293, counter-screen for CHT inhibitor project, cell-based, membrane potential dye | shares compounds with CHT inh | choline response; active = decrease or increase beyond buffer ±3SD | membrane potential ratio readout (active if shifted either direction beyond buffer ±3SD; no single direction) at 10 µM | 4% of 2,400 active | AID 493222, 2011;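 note: parental cells lack the transporter so any hit is non-specific; ratio is peak minus trough fluorescence over baseline after EC90 choline challenge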
Of the large screens only hits and unclear results are named; the others gave an inactive call (follow-up assays come after a bar, where shown). Compounds with a hit are over-represented: about 3.4% of the library has one in this group of screens.

CCOc1ccc(C=C2C(=O)NC(=S)NC2=O)cc1OCC	none (no result: CHT inh, VIM-2 inh, CHT PAM, IMP-1 inh-1, TMEM16A inh)
COc1cc(C=C2C(=O)NC(=O)NC2=O)ccc1OS(=O)(=O)c1ccccc1[N+](=O)[O-]	CHT inh -5.3 | CHT block conf 55% | HEK293 CHT ctr inactive
O=C(COc1ccc(Cl)cc1)N1CCN(Cc2ccc([N+](=O)[O-])cc2)CC1	CHT inh -5.1 | CHT block conf inactive | HEK293 CHT ctr inactive
COc1cc(/C=C2\C[C@H]3[C@@H]4CC=C5C[C@@H](N6CCCC6)CC[C@]5(C)[C@H]4CC[C@]3(C)[C@H]2O)cc(OC)c1OC	none (no result: CHT inh, VIM-2 inh, CHT PAM, IMP-1 inh-1, TMEM16A inh)
CCCCCn1c(NC(=O)c2ccco2)c(C(=O)OCC)c2nc3ccccc3nc21	CHT inh -5.6 | CHT block conf inactive | HEK293 CHT ctr inactive
O=C1NC(=O)C(=Cc2c(Cl)cccc2Cl)C(=O)N1	none (no result: CHT inh, VIM-2 inh, CHT PAM, IMP-1 inh-1, TMEM16A inh)
C=CCCC1(CC(C)C)C(=O)NC(=S)NC1=O	none (no result: CHT inh, VIM-2 inh, CHT PAM, IMP-1 inh-1, TMEM16A inh)
O=C1C2CCN(CC2)C1Cc1ccccc1O (stereo not given)	none (no result: TMEM16A act)
COc1cccc(CN2CCNCC2)c1	none
Cc1ccc2c(c1)[C@@H]1CN(C)CC[C@@H]1N2C(=O)Nc1cccc(C(F)(F)F)c1	CHT inh -7.2 | CHT block conf 26% | HEK293 CHT ctr inactive
COC(=O)C(O)(c1ccc(NC(=O)Oc2ccccc2)cc1)C(F)(F)F (stereo not given)	none
N=c1c[n+](CC23CC4CC(CC(C4)C2)C3)[n-]o1	CHT inh -5.6 | CHT block conf 37% | HEK293 CHT ctr inactive
NC(N)=Nc1ccc2[nH]c3c(c2c1)C[C@@]1(O)[C@H]2Cc4ccc(O)c5c4[C@@]1(CCN2CC1CC1)C3O5 (stereo not given in full)	none (no result: CHT inh, VIM-2 inh, CHT PAM, IMP-1 inh-1, TMEM16A inh)
CC1CCC/C=C/C2CC(O)CC2C(O)/C=C/C(=O)O1 (stereo not given)	CHT inh -6.6 | CHT block conf 46% | HEK293 CHT ctr inactive
C[C@]12CC[C@@H](O)CC1=CCC1C2CC[C@@]2(C)C1C[C@@H](F)[C@H]2O (stereo not given in full)	none (no result: CHT inh, VIM-2 inh, CHT PAM, IMP-1 inh-1, TMEM16A inh)
Cc1cc(OCC(=O)NCc2ccncc2)c2c3c(c(=O)oc2c1)CCCC3	VIM-2 inh 40 | IMP-1 inh-2 inactive | VIM-2 FRET inh inactive | TEM-1 counter inactive | VIM-2 confirm 2 52
Oc1ccc(C[C@H]2NCCc3cc(O)c(O)cc32)cc1O	CHT inh -6.5 | CHT block conf 28% | HEK293 CHT ctr inactive
CCC(C)/C=C(C)/C=C/C1=CC2=C(Cl)C(=O)C(C)(OC(C)=O)C(=O)C2=CO1 (stereo not given)	CHT inh -8.4, TMEM16A inh 100 | CHT block conf 24% | HEK293 CHT ctr inactive
CCC1CN1P(=O)(c1ccccc1)N1CC1CC (stereo not given)	none (no result: CHT inh, VIM-2 inh, CHT PAM, IMP-1 inh-1, TMEM16A inh)
Cc1ccccc1CCNCc1cc2cccc(C)c2[nH]c1=O	CHT inh -8.7 | CHT block conf 18% | HEK293 CHT ctr inactive
CCCCC1(CC)COP(=O)(OCC(Cl)(Cl)Cl)OC1 (stereo not given)	none (no result: CHT inh, VIM-2 inh, CHT PAM, IMP-1 inh-1, TMEM16A inh)
CC1CCCCN1Cc1c[nH]c2ccccc12 (stereo not given)	CHT inh -5.7 | CHT block conf inactive | HEK293 CHT ctr inactive
Oc1ccc(CC2CC3CCN2CC3)cc1O (stereo not given)	CHT inh -16 | CHT block conf 13% | HEK293 CHT ctr inactive
C/C(=N\N=C(N)N)c1ccccc1	CHT inh -9.9 | CHT block conf 18% | HEK293 CHT ctr inactive
c1cc2n(c1)-c1c(ccc3c1OCO3)CNC2c1ccc2c(c1)OCO2 (stereo not given)	none
COc1cccc(C2CC3C(=O)C=CC2N3Cc2ccccc2)c1 (stereo not given)	CHT inh -5.3 | CHT block conf -59% | HEK293 CHT ctr -40
CC1=CC(C)CC(C)OC(=O)CC(c2ccc(O)cc2)NC(=O)C(Cc2c(Br)[nH]c3ccccc23)N(C)C(=O)C(C)NC(=O)C(C)C1 (stereo not given)	none (no result: CHT inh, VIM-2 inh, CHT PAM, IMP-1 inh-1, TMEM16A inh)
CCOc1cc(C=C2C(=O)NC(=O)NC2=O)ccc1OS(=O)(=O)c1ccccc1	CHT inh -7.3 | CHT block conf 36% | HEK293 CHT ctr inactive
Cc1ccc2c(c1)C1CN(C)CCC1N2C(=O)Nc1cccc(C(F)(F)F)c1 (stereo not given)	CHT inh -5.4 | CHT block conf 23% | HEK293 CHT ctr inactive
C=CCCC1(C2=CCCCC2)C(=O)NC(=O)NC1=O	none (no result: CHT inh, VIM-2 inh, CHT PAM, IMP-1 inh-1, TMEM16A inh)
O=C(Nc1ccc(OC(=O)N2CCCCC2)cc1)N1CCOCC1	none
Cc1ccc2c(c1)C1CN(C)CCC1N2C(=O)CCCN1C(=O)c2cccc3cccc(c23)C1=O (stereo not given)	CHT inh -5.9 | CHT block conf 50% | HEK293 CHT ctr inactive
C[C@]12CCC3C(CC[C@H]4C[C@@H](O)CC[C@]34C)C1CC[C@@H]2OC(=O)[C@H](N)CCCCN (stereo not given in full)	none (no result: CHT inh, VIM-2 inh, CHT PAM, IMP-1 inh-1, TMEM16A inh)
Cc1cc(OC(C)C(=O)NCc2ccncc2)c2c3c(c(=O)oc2c1)CCCC3 (stereo not given)	VIM-2 inh 26 | IMP-1 inh-2 inactive | VIM-2 FRET inh inactive | TEM-1 counter inactive | VIM-2 confirm 2 32
O=C1NC(=O)C(=Cc2coc3ccc(O)cc3c2=O)C(=O)N1	CHT inh -6.3 | CHT block conf 60% | HEK293 CHT ctr inactive
